Experimental data as given in ChEMBL document CHEMBL3871300, “Synthesis and evaluation of the anti-proliferative activity of diaryl-3-pyrrolin-2-ones and fused analogs” (Bioorg Med Chem Lett, 2017).
pIC50: −log10 of the molar value.

Key:
[1] = Antiproliferative activity against human U937 cells after 48 hrs by MTT assay; type: functional, cell-based; details: U-937, 48 h
Procedure, shortened: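 Human promonocytic U-937 cells exposed to compound for 48 h, then MTT added as an indirect viability read-out via mitochondrial activity. IC50 taken as the concentration reducing viability to 50% of mock-treated cells. Values averaged from at least three independent runs, each with eight replicates, with standard errors; n gives the number of independent runs.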

[2] = Cytotoxicity against human U937 cells assessed as cell viability at antiproliferative IC50 after 48 hrs by trypan exclusion assay; type: functional, U-937

Row | Compound | pIC50 [1] | Activity [2]
1 | Cn1cc(C2=C(c3ccccc3)CNC2=O)c2ccccc21 | < 4.00 | 
2 | COc1cc2c3c(c4cc(OC)c(OC)cc4c2cc1OC)C(=O)NC3 | < 4.00 | 
3 | COc1cc2c3c(c4c5ccccc5n(C)c4c2cc1OC)C(=O)NC3 | 4.32 | 
4 | COc1cc(C2=C(c3ccccc3)CNC2=O)cc(OC)c1OC | 4.48 | 
5 | COc1ccc(C2=C(c3cn(C)c4ccccc34)CNC2=O)cc1OC | < 4.00 | 
6 | COc1cc(C2=C(c3ccccc3)C(=O)NC2)cc(OC)c1OC | 4.08 | 
7 | COc1ccc(C2=C(c3cn(C)c4ccccc34)C(=O)NC2)cc1OC | 5.00 | 61%
8 | COc1ccc(C2=C(c3ccc(OC)c(OC)c3)C(=O)NC2)cc1OC | 4.24 | 
9 | COc1cc(C2=CC(=O)NC2)cc(OC)c1OC | < 4.00 | 
10 | COc1cc(C2=C(c3cc(OC)c(OC)c(OC)c3)C(=O)NC2)cc(OC)c1OC | 4.96 | 51%
11 | Cn1cc(C2=CC(=O)NC2)c2ccccc21 | < 4.00 | 
12 | COc1ccc(C2=C(c3ccc(OC)cc3)C(=O)NC2)cc1 | 4.89 | 
13 | COc1cc(C2=C(c3cn(C)c4ccccc34)C(=O)NC2)cc(OC)c1OC | 4.42 | 
14 | COc1ccc(C2=CC(=O)NC2)cc1OC | < 4.00 | 
